Sampled rows, rich in hits. Any-hit rate of the full collection: about 3.8%.
KCNK9 block = blocks the human KCNK9 two-pore domain potassium channel; AID 488922; B-score at 10 µM; hit rate 1.2% among 310,000; Q9NPC2; HEK293 KCNK9, FluxOR thallium flux fluorescence; stronger effect = lower value;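 active = ratio B-score over 3 SD below the library mean, with starting fluorescence within 5 SD of its mean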;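 note: negative B-score means less thallium flux so channel inhibition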
KCNQ1 inh = human KCNQ1 channel inhibition; CHO-K1 KCNQ1, FluxOR thallium flux fluorescence; stronger effect = higher value; B-score at 10 µM; hit rate 1.3% among 310,000; AID 2642;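 active = compounds whose thallium flux B-score, printed positive for inhibition, exceeds three library SD while starting fluorescence stays within three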;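 note: channel opened by potassium depolarization with thallium stimulus after 20 min compound exposure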
hERG protect = shields human hERG channel from block by proarrhythmic agents; CHO-hERG, FluxOR thallium flux, dofetilide IC70 present; activation (rescue from dofetilide block), less the hit threshold, % at 10 µM; hit rate 0.51% among 310,000;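 active = activation above the mean of controls blocked by dofetilide plus 5 SD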;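 note: thallium influx through hERG after potassium depolarization seen as dye fluorescence rise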
Target sequence (Q12809 whole entry, looked up): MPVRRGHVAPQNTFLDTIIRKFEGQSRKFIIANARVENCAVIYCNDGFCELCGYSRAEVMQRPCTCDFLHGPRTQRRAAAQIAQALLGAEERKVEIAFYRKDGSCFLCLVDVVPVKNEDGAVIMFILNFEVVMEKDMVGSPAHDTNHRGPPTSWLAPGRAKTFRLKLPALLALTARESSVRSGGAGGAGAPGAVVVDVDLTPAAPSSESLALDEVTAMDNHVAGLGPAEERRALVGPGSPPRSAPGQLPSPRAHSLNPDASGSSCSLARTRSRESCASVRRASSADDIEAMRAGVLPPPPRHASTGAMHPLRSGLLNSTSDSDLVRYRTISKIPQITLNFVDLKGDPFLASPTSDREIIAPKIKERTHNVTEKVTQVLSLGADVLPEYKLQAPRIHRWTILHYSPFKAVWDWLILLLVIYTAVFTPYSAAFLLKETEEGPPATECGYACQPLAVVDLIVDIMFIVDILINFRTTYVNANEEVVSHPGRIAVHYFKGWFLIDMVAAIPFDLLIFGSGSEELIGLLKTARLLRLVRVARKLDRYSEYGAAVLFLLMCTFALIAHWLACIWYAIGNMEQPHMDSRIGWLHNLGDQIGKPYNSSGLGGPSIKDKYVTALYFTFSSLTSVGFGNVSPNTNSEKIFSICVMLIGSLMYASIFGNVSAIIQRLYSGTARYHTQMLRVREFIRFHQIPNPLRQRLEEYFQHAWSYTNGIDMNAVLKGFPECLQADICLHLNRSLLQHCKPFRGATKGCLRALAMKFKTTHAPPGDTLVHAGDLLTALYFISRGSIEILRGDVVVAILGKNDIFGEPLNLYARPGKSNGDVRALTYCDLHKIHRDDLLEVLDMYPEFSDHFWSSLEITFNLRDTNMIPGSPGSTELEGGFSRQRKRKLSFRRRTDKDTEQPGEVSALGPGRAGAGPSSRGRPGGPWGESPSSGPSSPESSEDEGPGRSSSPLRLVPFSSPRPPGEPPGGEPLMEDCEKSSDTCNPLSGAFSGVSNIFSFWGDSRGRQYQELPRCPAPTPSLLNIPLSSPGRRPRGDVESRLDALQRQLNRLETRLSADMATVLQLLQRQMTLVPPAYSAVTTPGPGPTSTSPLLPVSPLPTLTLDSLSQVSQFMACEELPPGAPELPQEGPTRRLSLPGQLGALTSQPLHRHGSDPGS
Kir21 block = inhibitors of mouse Kir2.1 inward-rectifier potassium channel; P35561; HEK293-Kir2.1, FluxOR thallium flux fluorescence; stronger effect = lower value; B-score at 10 µM; hit rate 0.85% among 310,000; AID 1672;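 active = fluorescence ratio B-score at or below minus 3 SD of library scores, with starting-brightness B-score within 2 SD, cut at about -4.2 in these data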;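 note: channel flux triggered by added potassium and thallium sulfate stimulus; B-score of peak minus minimum fluorescence over baseline after thallium stimulus; more negative B-score means stronger Kir2.1 block with less thallium influx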
KCNQ1 pot = potentiates or activates the human KCNQ1 potassium channel. P51787. CHO-K1 KCNQ1, thallium flux FluxOR fluorescence; stronger effect = higher value. B-score at 10 µM. hit rate 0.35% among 310,000. AID 2648;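 active = fluorescence ratio B-score, a plate-corrected score, at least three library SD, with initial intensity B-score within 5 SD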
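Medium – assay buffer, equal DMSO in all wells · Material – CHO-K1 cell line with stable KCNQ1 potassium channel expression · Signal – kinetic FluxOR thallium fluorescence, 10-s 1-Hz baseline, 110-s post-stimulus read · Compound – single concentration per compound, DMSO matched to controls · Schedule – 37 °C overnight plating, 90-min dark dye load, 20-min compound pretreatment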
KCNK3 block = human KCNK3 channel inhibition, primary screen. CHO-KCNK3 thallium flux, FluxOR fluorescence; stronger effect = lower value. AID 602410. B-score at 10 µM. O14649. hit rate 0.84% among 340,000;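 active = B-score under library mean minus 4 SD, starting fluorescence ratio at most library mean plus 5 SD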;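 note: more negative B-score means stronger inhibition of thallium flux through KCNK3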
An asterisk follows results filed as active; i = inactive; . = no result shown.

SMILES	KCNK9 block	KCNQ1 inh	hERG protect	Kir21 block	KCNQ1 pot	KCNK3 block
CCOc1ccccc1NC1=C(Cl)C(=O)N(c2ccccc2)C1=O	i	i	-11	1.9	13*	i
Brc1ccccc1OCCOCCOc1cccc2cccnc12	i	i	-1	-4.5*	i	i
CC(CCc1ccccc1)NC(=S)NC(=O)c1ccco1 (stereo not given)	i	i	25*	0.27	24*	i
O=C(CCc1nnc2ccc(NCc3ccccc3)nn12)NC1CCCC1	i	i	-9	0.03	i	i
c1csc(-c2nc3c4ccccc4c4ccccc4c3[nH]2)c1	i	i	-6	-0.01	i	-10*
CC(=NNc1nc2ccccc2s1)c1ccncn1	.	.	.	.	.	i
Cn1c(CNC(=O)c2ccccc2F)nnc1SCc1ccc(Cl)cc1	i	i	8.0*	-1.9	i	i
Cc1cccc(NC(=S)NCC(C)CSc2ccc(Cl)cc2)c1 (stereo not given)	i	9*	-26	-1.1	i	i
CCCCCCCCn1ccc(=N)cc1	i	i	-15	-0.52	i	i
CCCCc1cc(=O)oc2cc(OCC(=O)N3CCC(C(=O)O)(c4ccccc4)CC3)ccc12	i	i	-7	0.03	i	i
O=C(CCN1C(=O)C2CCCCC2C1=O)Nc1ccc(Br)cc1F (stereo not given)	i	i	-11	0.29	i	i
O=C(C=Cc1cccc(O)c1)c1ccccc1O	.	.	.	.	.	-9.9*
CC(C)=CCC/C(C)=C/CC(C)(C)CNCCN1CCNCC1	i	i	-8	-8.2*	i	.
CCOc1ccc(N2C(=O)CC(Sc3nc4ccc(OCC)cc4s3)C2=O)cc1 (stereo not given)	i	i	-9	-0.47	i	i
CN1C(=O)/C(=C/c2ccc(O)c([N+](=O)[O-])c2)N(C)C1=S	i	i	-5	-0.23	i	i
CC(C)(C)OC(=O)N1CCN(C(=O)c2[nH]cnc2C(=O)Nc2cccc(Cl)c2)CC1	.	.	.	.	.	i
O=C1[C@H]2[C@@H](c3ccc(F)cc3)N3C(=O)N(c4cccc(Cl)c4)C(=O)[C@@]3(Cc3ccccc3)[C@H]2C(=O)N1C1CCCCC1	i	7*	-3	-0.64	i	i
CCC(C)c1ccc(NC(=O)NCc2cccnc2)cc1 (stereo not given)	i	i	-9	1.3	i	i
CCOc1ccc(-c2c(=O)n(OCc3nc4ccccc4[nH]3)c3ccccc3[n+]2[O-])cc1	i	i	-16	-0.38	i	i
CC1Cc2ccccc2N1C(=S)NC(=O)c1ccco1 (stereo not given)	i	i	6.7*	-0.25	i	i
CCOC(=O)c1cc([N+](=O)[O-])cc([N+](=O)[O-])c1Sc1ncnc2nc[nH]c12	.	.	.	.	.	i
COc1ccccc1C(=O)CN1C(=O)NC2(CCc3ccccc32)C1=O (stereo not given)	i	i	-5	-0.57	i	i
COc1cccc(C(=O)N[C@@H](C)C(=O)N2CCC3(CC2)NCCc2[nH]cnc23)c1	i	i	-5	0.06	i	i
O=C(CN(C(=O)c1ccc(Cl)cc1)C1CCCCC1)Nc1ccc(Cl)c([N+](=O)[O-])c1	i	i	-8	-1.5	i	i
O=C(COc1ccc(Cl)cc1)NNC(=O)C(=O)NC1CCCCC1	i	i	15*	0.22	11*	i
SMILES	KCNK9 block	KCNQ1 inh	hERG protect	Kir21 block	KCNQ1 pot	KCNK3 block
COc1ccc(C(=O)Nn2c(SCC(=O)c3ccc(Cl)cc3)nc3ccccc3c2=O)cc1	-7.1*	i	-13	-0.65	i	i
CC(=O)N1CC(C)Oc2ccc(S(=O)(=O)NC(CC(=O)O)c3cc(C)ccc3C)cc21 (stereo not given)	i	i	-3	0.25	i	i
CCC(C)(C)n1nnnc1C(c1cc2ccc(C)cc2[nH]c1=O)N(Cc1cccnc1)Cc1ccco1 (stereo not given)	i	i	-1	0.16	i	i
C=CCn1c(SCC(N)=O)nnc1-c1cccc(Br)c1	i	i	-6	-0.5	i	i
Cc1ccc(/C=C2/SC(=S)N(CCC(=O)N3CCOCC3)C2=O)cc1	i	i	-7	-0.47	i	i
COc1ccc(Cl)cc1NS(=O)(=O)c1cccc(C(=O)NCC(C)(C)N2CCOCC2)c1	.	.	.	.	.	-9*
COc1ccccc1CNC(=O)C1CCCN(S(=O)(=O)c2cccc3nonc23)C1 (stereo not given)	i	i	-7	-1.2	i	i
CC1CCN(CCOCCOc2ccccc2-c2ccccc2)CC1	i	i	-11	-5.5*	i	i
O=C(Nc1cccc(-c2nnc(-c3ccccc3)o2)c1)c1ccco1	i	i	-4	1.1	i	i
CCn1nnc2cc(C(=O)Nc3cc(OC)cc(OC)c3)ccc21	i	i	-12	-0.17	i	i
COCCn1c(-c2ccc(OC)cc2)cnc1SCC(=O)Nc1ccc(OC)cc1OC	i	6*	-6	-0.93	i	i
CCC1C(=O)CC(c2ccccc2)NC1c1ccccc1 (stereo not given)	-6.6*	i	-5	-0.03	i	i
C=CCc1ccc(OCCOCCOc2cccc3cccnc23)c(OC)c1	i	i	-15	-4.9*	i	i
Cc1noc(C)c1COC(=O)c1ccccc1Oc1ccccc1	i	i	-11	-5.1*	i	i
Cc1ccccc1S(=O)(=O)N1C[C@H]2CON(C)[C@H]2C[C@H]1c1cccc(Oc2ccccc2)c1	.	.	.	.	.	i
CCOC(=O)C1=C(C)N=C2SCCC(=O)N2[C@@H]1c1cccs1	i	i	-5	-4.3*	i	i
CCOC(=O)n1c(=O)n(Cc2ccc(Cl)c(Cl)c2)c2ccccc21	-7.4*	i	-6	0.25	i	i
CCOP(=O)(OCC)c1nc(-c2ccc(F)cc2)oc1NCc1ccccc1	-6.6*	i	-11	-1.6	i	i
Cc1c(Cl)ccc2c(C(=O)Nc3cc(C(C)(C)C)on3)cc(-c3ccccn3)nc12	i	i	-14	-0.47	i	i
CCOc1ccc(Cl)cc1S(=O)(=O)N1CCC(C(=O)NCc2ccco2)CC1	i	i	-6	0.32	i	i
O=C(O)c1cccc(N/N=C(\N=Nc2ccccc2)c2ccccc2)c1	i	6*	-10	-0.19	i	i
O=C(O)c1cc(-c2ccc(-c3c(-c4ccc5c(c4)OCO5)noc3-c3ccsc3)cc2)nc2ccccc12	i	i	-14	1.7	i	i
CCCCNC(=O)c1ccccc1SCc1c(C)noc1C	i	i	-1	0.7	i	i
